In article PMC7655718 (The Journal of antibiotics, 2020):
Converted amounts (≈) assume the structure as drawn. Read-outs that look alike come from different tables or passages of the source.

Experiments:
[1] = test system: S. aureus ATCC 25923 (Sa23); experiment: MIC, microdilution with resazurin; format: cell-based; details: Staphylococcus aureus, ATCC25923, read-out: MIC Sa23
Outline: (§1)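 Compounds dissolved in DMSO at 2 mg/mL. Overnight blood-agar colonies were suspended in PBS to 0.5 McFarland, then diluted in Mueller Hinton broth to about 1x10^6 cfu/mL with resazurin (1:1000 of 0.1% w/v stock). Twofold DMSO dilutions were added 1:40, giving 50 to 0.4 μg/mL at 2.5% DMSO. Incubation was 35 °C for 16-20 h. Blue/non-turbid wells counted as inhibited, pink/turbid as grown.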

[2] = test system: S. aureus ATCC 25923 biofilm formation; experiment: Biofilm inhibition assay; format: cell-based, Staphylococcus aureus; details: 2xMIC, MIC and 0.5xMIC concentrations, 24 hours
Outline: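 Blood-agar culture was suspended in PBS (0.5 McFarland), then diluted 1:100 in yeast extract casamino acid broth (about 1x10^6 cfu/mL). Compound at 2xMIC, MIC and 0.5xMIC was added before biofilm formation, in triplicate, with broth-only and bacteria+DMSO controls. Incubation was 35 °C for 24 h. Wells were PBS-washed, dried, stained with 0.1% crystal violet, solubilised in 33% acetic acid and read at 620 nm. % inhibition = [1−(ODcompound−ODbroth)/(ODdmso−ODbroth)]×100, from mean and SD.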

[3] = test system: A. baumannii ATCC 747 (Ab47); experiment: MIC, microdilution with resazurin; format: cell-based, Acinetobacter baumannii; details: for MIC: Acinetobacter baumannii, ATCC747, read-out: MIC Ab47; for MIC Ab47: A. baumannii ATCC 747
Outline: as §1

[4] = test system: human embryonic kidney cell line (HEK293); experiment: Toxicity against HEK293 cell line; format: cell-based
[5] = test system: S. aureus ATCC 33591 (Sa91); experiment: MIC, microdilution with resazurin; format: cell-based; details: Staphylococcus aureus, ATCC33591, read-out: MIC Sa91
Outline: as §1

[6] = test system: A. baumannii ATCC 19606 (type strain, Ab06); experiment: MIC and MBC; format: cell-based, Acinetobacter baumannii; details: for MIC / MBC: Acinetobacter baumannii
Outline: as §1

[7] = test system: S. aureus ATCC 33592 (Sa92); experiment: MIC, microdilution with resazurin; format: cell-based; details: Staphylococcus aureus, ATCC33592, read-out: MIC Sa92
Outline: as §1

[8] = test system: tested Gram-positive bacterial strains; experiment: MIC, text summary over tested Gram-positive strains; format: cell-based; details: read-out: MIC value as low as
[9] = test system: S. aureus BAA-2312 (Sa12); experiment: MIC, microdilution with resazurin; format: cell-based; details: Staphylococcus aureus, BAA2312, read-out: MIC Sa12
Outline: as §1

[10] = test system: S. epidermidis 700296 (Se); experiment: MIC, microdilution with resazurin; format: cell-based; details: Staphylococcus epidermidis, read-out: MIC Se
Outline: as §1

[11] = test system: S. aureus ATCC 700699 (Sa99); experiment: MIC, microdilution with resazurin; format: cell-based; details: Staphylococcus aureus, ATCC700699, read-out: MIC Sa99
Outline: as §1

[12] = test system: S. aureus ATCC 25923 preformed biofilm; experiment: Biofilm destruction assay; format: cell-based, Staphylococcus aureus; details: 2xMIC, MIC and 0.5xMIC tested, 24 hours
Outline: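 Biofilm was first grown in 96-well plates for 24 h at 35 °C and washed with PBS to remove unadhered cells. Fresh yeast extract casamino acid broth was added with compound at 2xMIC, MIC or 0.5xMIC, or DMSO, in triplicate, plus broth-only wells. Incubation was 35 °C for 24 h. Crystal violet was stained, solubilised and read at 620 nm. % destruction = [1−(ODcompound−ODbroth)/(ODdmso−ODbroth)]×100, from triplicate means.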

[13] = test system: B. subtilis ATCC 6623 (Bs); experiment: MIC, microdilution with resazurin; format: cell-based, Bacillus subtilis; details: for MIC: Bacillus subtilis, ATCC6623, read-out: MIC Bs
[14] = test system: tested A. baumannii strains; experiment: MIC, text summary over A. baumannii strains; format: cell-based, Acinetobacter baumannii; details: Acinetobacter baumannii, read-out: MIC value as low as
Outline: as §1

[15] = test system: A. baumannii ATCC BAA-1605 (Ab05); experiment: MIC, microdilution with resazurin; format: cell-based, Acinetobacter baumannii
Outline: as §1

A. baumannii ATCC 19606 = experiment: Time kill assay; format: cell-based, Acinetobacter baumannii; details: 4xMIC
Outline: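 Growth curves by optical density set the log phase. Log-phase bacteria (about 2 h shaking in Mueller Hinton broth II) were diluted in warm broth to about 3x10^6 cfu/mL. They were exposed to compound at 4xMIC (other multiples where indicated), in triplicate, at 35 °C. Colistin (A. baumannii) or vancomycin (S. aureus) and DMSO were included. Samples at 0, 2, 4, 6, 8, 10, 12 and 24 h were counted by drop plate on blood agar (18-24 h, 35 °C). Log cfu/mL was plotted against time.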

Row | Structure (SMILES) | MIC [1] [µg/mL] | MIC [3] [µg/mL] | MIC [5] [µg/mL] | MIC ([6]; ATCC19606, read-out: MIC Ab06) [µg/mL] | MIC [7] [µg/mL] | MIC [8] [µg/mL] | MIC [9] [µg/mL] | MIC [10] [µg/mL] | MIC [11] [µg/mL] | MIC [13] [µg/mL] | MIC [14] [µg/mL] | MBC ([6]; ATCC19606) [µg/mL] | MIC ([6]; ATCC19606) [µg/mL] | MIC Ab47 [3] | MIC Ab05 [15] | further results
1 | O=C(O)c1ccc(-n2cc(/C=N/N(Cc3ccccc3)Cc3ccccc3)c(-c3ccc4ccccc4c3)n2)cc1 [Compound 10] | 3.12 (≈ 5.82 µM) | > 50 | 1.56 (≈ 2.91 µM) | > 50 | 1.56 (≈ 2.91 µM) | ≥ 1.56 | 3.12 (≈ 5.82 µM) | 3.12 (≈ 5.82 µM) | 1.56 (≈ 2.91 µM) | > 50 |  |  |  |  |  | inhibition of biofilm formation [2]: very effective; toxicity for HEK293 [4]: did not show any significant toxicity; IC50 ([4]; Homo sapiens, HEK293, read-out: IC50 for HEK293 cell line): ~50 µg/mL (≈ 93.2 µM); destruction of preformed biofilm [12]: excellent ability to eliminate the preformed biofilms; MIC Bs ([13]; B. subtilis ATCC 6623): no activity
2 | O=C(O)c1ccc(-n2cc(/C=N/Nc3ccccc3F)c(-c3ccc4ccccc4c3)n2)cc1 [Compound 14] | 12.5 (≈ 27.7 µM) | 25 (≈ 55.5 µM) | 12.5 (≈ 27.7 µM) | 25 (≈ 55.5 µM) | 1.56 (≈ 3.46 µM) | ≥ 1.56 | 12.5 (≈ 27.7 µM) | 12.5 (≈ 27.7 µM) | 3.12 (≈ 6.94 µM) | 6.25 (≈ 13.9 µM) | ≥ 6.25 |  |  |  |  | 
3 | O=C(O)c1ccc(-n2cc(/C=N/Nc3cccc(F)c3)c(-c3ccc4ccccc4c3)n2)cc1 [Compound 15] | 6.25 (≈ 13.9 µM) | 12.5 (≈ 27.7 µM) | 12.5 (≈ 27.7 µM) | 6.25 (≈ 13.9 µM) | 3.12 (≈ 6.94 µM) | ≥ 1.56 | 12.5 (≈ 27.7 µM) | 6.25 (≈ 13.9 µM) | 1.56 (≈ 3.46 µM) | 12.5 (≈ 27.7 µM) | ≥ 6.25 | 12.5 (≈ 27.7 µM) | 6.25 (≈ 13.9 µM) |  |  | 
4 | O=C(O)c1ccc(-n2cc(/C=N/Nc3cccc(Br)c3)c(-c3ccc4ccccc4c3)n2)cc1 [Compound 17] | 6.25 (≈ 12.2 µM) | > 50 | 6.25 (≈ 12.2 µM) | 12.5 (≈ 24.4 µM) | 1.56 (≈ 3.05 µM) |  | 6.25 (≈ 12.2 µM) | 6.25 (≈ 12.2 µM) | 1.56 (≈ 3.05 µM) | 3.12 (≈ 6.11 µM) |  |  |  | did not inhibit the growth | did not inhibit the growth | MIC Ab06 ([6]; A. baumannii ATCC 19606 (type strain)): moderately inhibited the growth
5 | O=C(O)c1ccc(-n2cc(/C=N/Nc3ccc(Br)cc3)c(-c3ccc4ccccc4c3)n2)cc1 [Compound 18] | 6.25 (≈ 12.2 µM) | 6.25 (≈ 12.2 µM) | 12.5 (≈ 24.4 µM) | 1.56 (≈ 3.05 µM) | 3.12 (≈ 6.11 µM) |  | 12.5 (≈ 24.4 µM) | 12.5 (≈ 24.4 µM) | 0.78 (≈ 1.53 µM) | 6.25 (≈ 12.2 µM) |  | 12.5 (≈ 24.4 µM) | 1.56 (≈ 3.05 µM) | moderate growth inhibitor | moderate growth inhibitor | time kill effect (A. baumannii ATCC 19606; 24 hours at 35 °C): bacteriostatic effect; increase in log10 cfu/mL of the bacterial population (A. baumannii ATCC 19606; through 24 hours): ≤ 2 fold
